Source: PubChem BioAssay (Broad Institute)
Only some compounds are listed: those with a hit (about 5.9% of all), similar ones and a draw of the others.
T cruzi growth-1 – T. cruzi proliferation inhibition | T. cruzi beta-gal in NIH3T3, GalScreen luminescence, 90 h | AID 624255 | 77,000 tested, 5.9% active | inhibition, % at 8.34 µM;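 active = mean inhibition above about 93%, with at least 55% of replicates each passing it, limit read from the data, passing the limit was not always enough; inconclusive = only one of those two conditions holds; inactive = neither condition holds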
KDM4C inh – inhibitors of human demethylase GASC-1 KDM4C. Q9H3R0. AID 720574. inhibition, % at 12.5 µM. GST-KDM4C 2-372, H3K9me3 peptide, LANCE TR-FRET. 96,000 tested, 0.15% active;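 active = mean replicate inhibition above about 25%, with at least 55% of replicates also reaching it, limit read from the data, passing the limit was not always enough; inconclusive = only one of those two conditions met; inactive = neither condition met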
Target sequence (Q9H3R0 2-372 limits assumed): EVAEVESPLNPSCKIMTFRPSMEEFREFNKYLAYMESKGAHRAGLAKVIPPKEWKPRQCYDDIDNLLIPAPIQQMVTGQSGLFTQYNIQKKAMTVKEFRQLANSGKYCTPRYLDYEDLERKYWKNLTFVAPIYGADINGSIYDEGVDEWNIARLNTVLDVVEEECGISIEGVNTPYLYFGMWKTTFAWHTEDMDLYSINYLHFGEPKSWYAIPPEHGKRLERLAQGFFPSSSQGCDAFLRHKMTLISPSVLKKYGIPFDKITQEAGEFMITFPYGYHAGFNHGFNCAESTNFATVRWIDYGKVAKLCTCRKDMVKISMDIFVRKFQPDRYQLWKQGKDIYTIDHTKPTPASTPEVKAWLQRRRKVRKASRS
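System – N-terminal GST-fused human GASC-1 (KDM4C) fragment, residues 2-372 · Input – enzyme final amount 10 nM · Technique – LANCE TR-FRET, Eu antibody, ULight-streptavidin, EDTA, ex 340 nm, em 618/671 nm · Medium – HEPES buffer, pH 7.5, plus ascorbate · Incubation – enzyme reaction 30 min, then detection 60 min, both room temperature · Reagent – H3K9me3 peptide with Fe(II)/2OG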
IDH1 mut inh – blocks human IDH1 R132H reductase activity; 70,000 tested, 0.18% active; diaphorase/resazurin fluorescence, 60 min; O75874; inhibition, % at 10 µM; in the data active = inhibition above about 34%; inconclusive = no clear call, values can overlap the other calls; inactive = below about 11%;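 note: 0% = DMSO and 100% = no enzyme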
Pf Dd2 growth – inhibitors of Plasmodium falciparum Dd2 growth; AID 1159554; activity change, % at 10 µM; P. falciparum Dd2 growth, SYBR Green, 72 h; hits give low values; 94,000 tested, 2.3% active; in the data active = activity change below about -80%; inconclusive = no clear call, values can overlap the other calls
T cruzi growth-2 – blocks T. cruzi growth in NIH3T3 host cells; shares compounds with T cruzi growth-1; T. cruzi beta-gal in NIH3T3, GalScreen luminescence, 90 h; inhibition, % at 8.35 µM; 5,600 tested, 72% active; AID 651739;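 active = mean replicate inhibition above about 95% and at least 55% of replicates individually reaching it, limit read from the data; inconclusive = only one of the two criteria is met; inactive = neither criterion is met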
T cruzi growth-3 – Trypanosoma cruzi proliferation inhibition. 5,600 tested, 21% active. AID 651740. T. cruzi beta-gal in NIH3T3, GalScreen luminescence, 90 h. shares compounds with T cruzi growth-1. inhibition, % at 2.09 µM;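 active = mean inhibition above about 95%, with at least 55% of replicates also reaching it, limit read from the data; inconclusive = meets just one of the two conditions; inactive = meets neither condition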;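 note: plate controls were neutral control median for no effect and positive control median for full effect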
NIH3T3 tox – NIH/3T3 (mouse) viability loss; cytotoxicity (signal decrease), % at 8.35 µM; shares compounds with T cruzi growth-1; 5,600 tested, 14% active; NIH/3T3 viability, CellTiter-Glo ATP luminescence, 90 h;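 active = mean signal decrease across replicates above about 35% based on untreated-well scatter, with enough replicates individually passing, limit read from the data; inconclusive = no rule stated though some were filed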;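 note: 0% = median of neutral control wells and 100% = median of positive control wells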
NIH3T3 tox 2 – cytotoxicity in mouse NIH/3T3 fibroblasts. NIH/3T3 viability, CellTiter-Glo ATP luminescence, 90 h. 5,600 tested, 56% active. shares compounds with T cruzi growth-1. inhibition, % at 24.9 µM;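 active = mean loss of cell viability signal at or above a set limit, and enough replicates individually reaching it; inconclusive = meets only the mean limit or only the replicate share; inactive = meets neither condition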;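 note: 0% = median of neutral control wells and 100% = median of positive control wells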
* marks the source's active call; other numbers are inactive results; ? = inconclusive; · = no result given.

SMILES	T cruzi growth-1	KDM4C inh	IDH1 mut inh	Pf Dd2 growth	T cruzi growth-2	T cruzi growth-3	NIH3T3 tox	NIH3T3 tox 2
C[C@H]1CN([C@@H](C)CO)C(=O)c2cc(/C=C/c3ccccc3)cnc2O[C@H]1CN(C)C(=O)Nc1ccccc1F	101*	0	1	-28	?	22	17	51*
Nc1cccc(-c2nnc(SCC(=O)Nc3cccc(Cl)c3)n2-c2ccccc2)c1	·	·	0	·	·	·	·	·
Cc1c(NC(=S)NC(=O)COc2ccccc2)cccc1-c1nc2ccccc2s1	·	·	0	·	·	·	·	·
C[C@H](CO)N1C[C@H](C)[C@@H](CN(C)Cc2ccncc2)Oc2c(NC(=O)CCCCCC(=O)Nc3ccccc3N)cccc2C1=O	46	-1	·	-29	·	·	·	·
CC(=O)c1ccc(NC(=O)CSc2nnc3n(C)c(=O)c4c5c(sc4n23)CCCC5)cc1	·	·	0	·	·	·	·	·
CC(C)CC#Cc1ccc([C@@H]2[C@@H](CO)N3CCCCN(C(=O)NC4CCCC4)C[C@@H]23)cc1	102*	-1	·	-11	101*	64	20	107*
CCC(=O)NC[C@@H]1[C@@H](c2ccc(C3=CCCC3)cc2)[C@H](CO)N1C(C)=O	94	1	·	-36	·	·	·	·
COc1ccccc1NC(=O)CNS(=O)(=O)c1ccc(C)cc1	·	·	0	·	·	·	·	·
CC(C)C#Cc1ccc2c(c1)O[C@@H](CN(C)Cc1ccccc1)[C@@H](C)CN([C@@H](C)CO)S2(=O)=O	106*	0	-1	-56	101*	95	21	103*
COC(=O)C1=CO[C@@H](O[C@@H]2O[C@H](CO)[C@@H](O)[C@H](O)[C@H]2O)[C@H]2[C@@H]1C=CC21C=C(C(C)O)C(=O)O1 (stereo not given in full)	·	·	0	·	·	·	·	·
C[C@H](CO)N1C[C@H](C)[C@@H](CN(C)Cc2ccc(C(=O)Nc3ccccc3N)cc2)Oc2c(NC(=O)c3nc4ccccc4s3)cccc2C1=O	106*	-2	·	-89*	108*	85	-31	11
Cc1cc(NS(=O)(=O)c2ccc(NS(=O)(=O)c3cccs3)cc2)nc(C)n1	·	·	0	·	·	·	·	·
C[C@@H]1CN([C@@H](C)CO)C(=O)c2ccccc2-c2ccccc2CO[C@H]1CN(C)Cc1ccncc1	81	3	3	9	·	·	·	·
C[C@H](CO)N1C[C@H](C)[C@@H](CN(C)Cc2ccc(-c3ccccc3)cc2)Oc2ncc(C#CCN(C)C)cc2C1=O	?	5	·	·	108*	82	33	104*
Cc1nn(-c2ccccc2)nc1-c1nnc(-c2ccc(Cl)c(Cl)c2)o1	·	·	-2	·	·	·	·	·
CC(C)NC(=O)N1[C@H](C#N)[C@@H](c2ccc(C#CC3CCCC3)cc2)[C@H]1CO	102*	-1	-1	-9	102*	97*	6	37*
C/C=C/c1ccc2c(c1)O[C@H](CN(C)S(=O)(=O)c1ccccc1OC)[C@@H](C)CN([C@H](C)CO)S2(=O)=O	117*	-2	-6	-56	106*	86	39*	?
C[C@@H]1CN([C@H](C)CO)C(=O)Cc2cc(NC(=O)Nc3ccc(F)cc3)ccc2O[C@@H]1CN(C)CC1CCCCC1	69	1	-11	-33	·	·	·	·
CC(C)C#Cc1ccc2c(c1)O[C@@H](CN(C)Cc1ccccc1)[C@H](C)CN([C@@H](C)CO)S2(=O)=O	88	-1	-1	-52	·	·	·	·
Cc1ccc(S(=O)(=O)N2CC[C@@H]3[C@H](CO)Nc4ccc(Br)cc4[C@@H]32)cc1	?	-6	·	29	109*	15	15	33*
C/C=C/c1ccc2c(c1)O[C@@H](CN(C)S(=O)(=O)c1ccccc1OC)[C@@H](C)CN([C@@H](C)CO)S2(=O)=O	67	-1	-2	-47	·	·	·	·
C[C@@H]1CN([C@@H](C)CO)C(=O)c2cccc(NC(=O)CCCCCC(=O)Nc3ccccc3N)c2O[C@@H]1CN(C)Cc1ccncc1	·	-1	0	-2	·	·	·	·
N#Cc1cc2c(nc1SCC(=O)Nc1cccc(F)c1)CCCC2	·	·	1	·	·	·	·	·
COC(=O)c1ccc(C(=O)OC)c(NS(=O)(=O)c2ccc3c(c2)OCCO3)c1	·	·	0	·	·	·	·	·
C/C=C/c1ccc([C@H]2[C@@H](C#N)N(c3ncc(CC)s3)[C@@H]2CO)cc1	99*	·	·	20	102*	67	-9	12
SMILES	T cruzi growth-1	KDM4C inh	IDH1 mut inh	Pf Dd2 growth	T cruzi growth-2	T cruzi growth-3	NIH3T3 tox	NIH3T3 tox 2
O=C(Nc1ccccc1F)N1CCCCN2[C@H](CO)[C@H](c3ccc(/C=C/c4ccccc4)cc3)[C@@H]2C1	116*	0	·	-3	96*	113*	45*	58*
O=C(C1CCCC1)N1CCCCN2[C@H](CO)[C@H](c3ccc(C#CC4CC4)cc3)[C@H]2C1	113*	·	·	-21	104*	79	4	37*
CCCN(C)C[C@@H]1OCCCC[C@@H](C)Oc2ccc(NS(=O)(=O)c3ccc(C)cc3)cc2C(=O)N([C@@H](C)CO)C[C@@H]1C	52	0	1	-63	·	·	·	·
C[C@@H]1CCCCO[C@@H](CN(C)S(=O)(=O)c2cccs2)[C@H](C)CN([C@H](C)CO)C(=O)c2cc(NC(=O)NC3CCCCC3)ccc2O1	118*	-4	·	?	106*	36	2	-3
O=C1C(=O)N(CCCN2CCOCC2)C(c2cccnc2)C1C(=O)c1cc2ccccc2o1 (stereo not given)	·	·	0	·	·	·	·	·
C/C=C/c1cnc2c(c1)C(=O)N([C@H](C)CO)C[C@H](C)[C@H](CN(C)S(=O)(=O)c1ccc(F)cc1)O2	-5	-2	14	-9	·	·	·	·
CC(C)CC#Cc1ccc2c(c1)O[C@H](CN(C)C(=O)Cc1ccncc1)[C@@H](C)CN([C@H](C)CO)S2(=O)=O	?	1	5	-65	101*	70	3	-7
O=C(c1ccc(F)cc1)N1CCCCN2[C@H](C1)[C@H](c1ccc(/C=C/c3ccccc3)cc1)[C@@H]2CO	?	-1	·	-13	?	35	22	103*
Cn1nc(-c2ccc(NCCN3CCOCC3)c([N+](=O)[O-])c2)c2ccccc2c1=O	·	·	0	·	·	·	·	·
C/C=C/c1ccc([C@H]2[C@@H](CO)N(C(C)=O)[C@@H]2CNC(=O)c2ccccc2)cc1	104*	-1	·	5	97*	-87	-24	-31
